Columns and labels:
GFP reporter in OSCs [1] = assay: Tethering reporter assay, λN-boxB recruitment to nascent RNA; type: cell-based, Drosophila; conditions: GFP by FACS, 2500 cells per experiment, normalized to control
In short: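 OSCs carrying a GFP reporter were nucleofected with λN-tagged protein plasmids (kit V, program T-029, six Mio. cells per transfection). Fold repression was derived from FACS GFP intensity relative to control, as mean ± SD of three biological replicates. For RNAi combinations, siRNA was given, then siRNA plus tethering plasmid 2 d later, with read-out 5 d after siRNA and 3 d after plasmid. Fusion expression was checked by western blot (Atp5a loading control).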

GFP-Ctp = assay: Coimmunoprecipitation with Ctp; type: binding, Drosophila; conditions: western blot, Panx: S2 cells, GFP-Ctp and FLAG-Panx
In short: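 Lysates from S2 cells transfected with FLAG-Panx variant plasmids and GFP-Ctp were immunoprecipitated via GFP-Ctp. Input, unbound and immunoprecipitate fractions were analysed by western blot, with immunoprecipitate lanes loaded at 4× relative amount.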

GFP reporter in OSCs [2] = conditions: tethering to nascent RNA; ref Batki et al. 2019; cited from earlier work

B1: Ctp: dynein light chain protein Cut up, Drosophila ortholog of LC8; λN fusion in tethering assay (protein)
chain: MSDRKAVIKNADMSEEMQQDAVDCATQALEKYNIEKDIAAYIKKEFDKKYNPTWHCIVGRNFGSYVTHETRHFIYFYLGQVAILLFKSG
With B1 as the molecule, how does the “cotranscriptional silencing (λN tethering)” value (GFP reporter in OSCs [1]) read?
Its value is “similarly strong repression”.

B2: C-terminal portion of Panx (amino acids 447–541): Panx fragment including the two predicted Ctp binding sites (protein, UniProt Q9W2H9 447-541, looked up, fragment)
chain: PTEEQETATLYKNAATQTERRTATRDAGTQVRLESKLNGAFWQNPHFDPMNLTQHQSNVMLALQEIYQTLPSATMAVKLSRALAPALAIIKGRQP
With B2 as the molecule, how does the “interaction with Ctp (co-IP)” value (GFP-Ctp) read?
Its value is “interacted with Ctp”.

B3: Panx: Panoramix, SFiNX subunit (protein)
chain: MEAPMKLEVKVENYVECGINEDEATPLREGTGETPPHAFACGVPMSGSGWCSDPEDGNLVHHSATPTSDEHLQPSLDTIEPKMEPKIKEDADNAMLDSLLADPFENNSPATLQTPADVKPNAMLDSVEQGSRSCELLPSEFSKRENLDDMDLFSLKAAKTLVPDEQQSFPQNDTPIDDPEAADLIAQKREILKMLEMTAENRKVKHKKKKHKKERSHRSNKHQEESRKRNHSNSSSDEGADDKNQFDCDYRGHKKYKNRRGSASSQNESSKERKLRDTELDYVPVRPDEHFIRPIKFSNLIERRPPQVEFNTVNLSKADKRSLAVARAELVLEQIQQKANKEEPPEFHMVDTICKLPVNESFRNQDCFENPSPICNNMNVVYKFNSTPGTRIDLSKWGLETVPEATKRLLRLLGIDVARLKELQSTVKPSQRILKLKKEQLEQGLAPTEEQETATLYKNAATQTERRTATRDAGTQVRLESKLNGAFWQNPHFDPMNLTQHQSNVMLALQEIYQTLPSATMAVKLSRALAPALAIIKGRQP
With B3 as the molecule, how does the “fold reporter silencing (λN tethering)” value (GFP reporter in OSCs [2]) read?
The value was about 20 fold.
